# From ChEMBL document CHEMBL4196179, “Synthesis and Pharmacological Evaluation of Noscapine-Inspired 5-Substituted Tetrahydroisoquinolines as Cytotoxic Agents” (J Med Chem, 2018)
# Activity calls are given as the source filed them. No cut-off for these calls is given here.
# Legend:
# MCF7 [1] = assay: Cell cycle arrest in human MCF7 cells assessed as increase in accumulation at G2/M phase at 10 uM after 18 hrs by Hoechst 33342 staining based FACS analysis relative to control; format: functional
# Summary of the method: (§1)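 Cells seeded 48 h beforehand, treated 18 h with test compounds at 10 µM or vincristine at 100 nM, then trypsinised and stained with Hoechst 33342 for 60 min; FACS read at 450 nm; % G2/M increase calculated relative to 0.1% DMSO vehicle; mean ± SEM of three independent experiments.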
# PANC-1 [2] = assay: Cell cycle arrest in human PANC1 cells assessed as increase in accumulation at G2/M phase at 10 uM after 18 hrs by Hoechst 33342 staining based FACS analysis relative to control; format: functional; summary of the method: as §1
# MCF7 [3] = assay: Antiproliferative activity against human MCF7 cells after 6 days by MTT assay; format: functional, cell-based; conditions: MCF7, 144 h
# Summary of the method: (§2)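 Cells seeded overnight at 1500/well, then exposed to a range of concentrations for 6 d; viability by MTT (570 nm, background-subtracted, normalised to untreated control = 100%); EC50 from sigmoidal dose-response fit by non-linear least squares; mean ± SEM of at least 8 independent observations. MCF-7 in MEMα + 10% FBS; NCI/AdrRES in DMEM + 10% FCS with periodic 3 µM doxorubicin selection.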
# NCI/ADR-RES [4] = assay: Antiproliferative activity against human NCI/ADR-RES cells after 6 days by MTT assay; format: functional, cell-based; conditions: 144 h; summary of the method: as §2
# [5] = Ratio of IC50 for human NCI/ADR-RES cells to IC50 for human MCF7 cells; format: functional
# Summary of the method: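 IC50 in doxorubicin-selected P-gp-expressing NCI/AdrRES cells divided by IC50 in parental MCF-7, each from 6 d MTT viability dose-response curves fitted by non-linear regression.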
# NCI/ADR-RES [6] = assay: Inhibition of P-gp in human NCI/ADR-RES cells assessed as rate of calcein-AM accumulation at 1 uM by fluorescence assay; format: cell-based
# Summary of the method: (§3)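 Cells seeded at 2 × 10^3/well and grown 2 d, washed and placed in HBSS; test compound added at 2X in HBSS with DMSO ≤1% final, then calcein-AM at 1 µM final; intracellular fluorescence followed over time, rate taken as slope from linear regression.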
# [7] = Binding affinity to recombinant P-gp cys-less mutant (unknown origin) in proteoliposomes assessed as increase in ATP hydrolysis rate after 40 mins by colorimetric assay; design: species or system Homo sapiens
# Summary of the method: (§4)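 P-gp expressed in High-Five insect cells via recombinant baculovirus, IMAC-purified and reconstituted into proteoliposomes; 0.1-0.5 µg incubated with 2 mM ATP and drug at 10^-9 to 10^-4 M for 40 min at 37 °C; liberated Pi measured colorimetrically; EC50 and extent of stimulation from dose-response fit against drug-free basal activity.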
# Homo sapiens [8] = species on record: Homo sapiens; assay: Binding affinity to recombinant P-gp cys-less mutant (unknown origin) in proteoliposomes assessed as increase in ATP hydrolysis rate at 10^-9 to 10^-4 M after 40 mins by colorimetric assay relative to basal control; summary of the method: as §4
# PANC-1 [9] = assay: Cell cycle arrest in human PANC1 cells assessed as accumulation at S phase at 100 nM after 18 hrs by Hoechst 33342 staining based FACS analysis (reference value: 11.1%); format: functional
# PANC-1 [10] = assay: Cell cycle arrest in human PANC1 cells assessed as accumulation at G1 phase at 100 nM after 18 hrs by Hoechst 33342 staining based FACS analysis (reference value: 70.7%); format: functional
# PANC-1 [11] = assay: Cell cycle arrest in human PANC1 cells assessed as accumulation at G2/M phase at 100 nM after 18 hrs by Hoechst 33342 staining based FACS analysis (reference value: 13.7%); format: functional
# PANC-1 [12] = assay: Cell cycle arrest in human PANC1 cells assessed as increase in accumulation at G2/M phase at 100 nM after 18 hrs by Hoechst 33342 staining based FACS analysis relative to control; format: functional; summary of the method: as §1
# MCF7 [13] = assay: Cell cycle arrest in human MCF7 cells assessed as increase in accumulation at G2/M phase at 100 nM after 18 hrs by Hoechst 33342 staining based FACS analysis relative to control; format: functional; summary of the method: as §1
# PANC-1 [14] = assay: Cell cycle arrest in human PANC1 cells assessed as accumulation at G2/M phase at 10 uM after 18 hrs by Hoechst 33342 staining based FACS analysis (reference value: 13.7%); format: functional
# MCF7 [15] = assay: Synergistic antiproliferative activity against human MCF7 cells assessed as reduction in cell viability at 1 uM after 6 days in presence of vinblastine by MTT assay; format: functional
# PANC-1 [16] = assay: Cell cycle arrest in human PANC1 cells assessed as accumulation at G1 phase at 10 uM after 18 hrs by Hoechst 33342 staining based FACS analysis (reference value: 70.7%); format: functional
# Homo sapiens [17] = species on record: Homo sapiens; assay: Inhibition of P-gp in human NCI/ADR-RES cells assessed as potentiation of vinblastine-induced cytotoxicity by measuring combination index at 0.1 uM compound concentration after 6 days by MTT assay; format: cell-based
# MCF7 [18] = assay: Effect on calcein-AM accumulation in human wild type MCF7 cells at 1 uM by fluorescence assay; format: functional, cell-based; summary of the method: as §3
# MCF7 [19] = assay: Synergistic antiproliferative activity against human MCF7 cells assessed as reduction in cell viability at 0.3 uM after 6 days in presence of vinblastine by MTT assay; format: functional
# MCF7 [20] = assay: Synergistic antiproliferative activity against human MCF7 cells assessed as reduction in cell viability at 0.1 uM after 6 days in presence of vinblastine by MTT assay; format: functional
# Homo sapiens [21] = species on record: Homo sapiens; assay: Inhibition of P-gp in human NCI/ADR-RES cells assessed as potentiation of vinblastine-induced cytotoxicity by measuring combination index at 0.3 uM compound concentration after 6 days by MTT assay; format: cell-based
# Homo sapiens [22] = species on record: Homo sapiens; assay: Inhibition of P-gp in human NCI/ADR-RES cells assessed as potentiation of vinblastine-induced cytotoxicity by measuring combination index at 1 uM compound concentration after 6 days by MTT assay; format: cell-based
# Sus scrofa [23] = species on record: Sus scrofa; assay: Inhibition of pig tubulin polymerization assessed as Vmax of tubulin polymerization at 10 uM after 60 mins turbidimetric analysis (reference value: 27 +/- 2 milliOD/min)
# PANC-1 [24] = assay: Cell cycle arrest in human PANC1 cells assessed as accumulation at S phase at 10 uM after 18 hrs by Hoechst 33342 staining based FACS analysis (reference value: 11.1%); format: functional
# MCF7 [25] = assay: Cytotoxicity against human MCF7 cells assessed as reduction in cell viability after 5 days by cellTiter-blue assay; format: functional, cell-based; conditions: MCF7, 120 h
# PC-3 = assay: Cytotoxicity against human PC3 cells assessed as reduction in cell viability after 5 days by cellTiter-blue assay; format: functional, cell-based; conditions: PC-3, 120 h
# Sus scrofa [26] = species on record: Sus scrofa; assay: Stabilization of pig tubulin assessed as Vmax of tubulin polymerization at 10 uM after 60 mins turbidimetric analysis (reference value: 27 +/- 2 milliOD/min)
Compound,Activity (MCF7 [1]) [%],Activity (PANC-1 [2]) [%],also measured
CCNC(=O)N1CCc2c(Br)c3c(c(OC)c2C1c1cccc(OC)c1OC)OCO3 (configuration not stated),19,14,–
CCNC(=O)N1CCc2c(Br)c3c(c(OC)c2C1c1ccccc1)OCO3 (configuration not stated),6,-2,–
CCNC(=O)N1CCc2c(Br)c3c(c(OC)c2C1c1cc(OC)c(OC)c(OC)c1)OCO3 (configuration not stated),3,2,–
COc1ccc2c(c1OC)CC1c3c(c(Br)c4c(c3OC)OCO4)CCN1C2 (configuration not stated),28,9,–
CCNC(=O)N1CCc2c(Br)c3c(c(OC)c2C1c1ccc(OC)c(OC)c1)OCO3 (configuration not stated),-6,11,–
CC[C@]1(O)C[C@@H]2CN(CCc3c([nH]c4ccccc34)[C@@](C(=O)OC)(c3cc4c(cc3OC)N(C)[C@H]3[C@@](O)(C(=O)OC)[C@H](OC(C)=O)[C@]5(CC)C=CCN6CC[C@]43[C@@H]65)C2)C1 [VINBLASTINE],–,–,IC50 (MCF7 [3]): 0.36 nM; IC50 (NCI/ADR-RES [4]): 96 nM; Ratio IC50 [5]: 267
COc1c2c(c(Br)c3c1C(c1ccccc1)N(C)CC3)OCO2 (configuration not stated),18,-7,–
COc1ccc(CC2c3c(c(Br)c4c(c3OC)OCO4)CCN2C)cc1 (configuration not stated),180,226,–
CCNC(=O)N1CCc2c(Br)c3c(c(OC)c2C1Cc1ccccc1)OCO3 (configuration not stated),1,-8,–
COc1ccc(CC2c3c(c(Br)c4c(c3OC)OCO4)CCN2C)cc1OC (configuration not stated),19,0,–
COc1c2c(c(Br)c3c1C(Cc1ccccc1)N(C)CC3)OCO2 (configuration not stated),9,13,–
COc1cc(C2c3c(c(Br)c4c(c3OC)OCO4)CCN2C)cc(OC)c1OC (configuration not stated),48,12,–
COc1cccc(C2c3c(c(Br)c4c(c3OC)OCO4)CCN2C)c1OC (configuration not stated),29,16,–
CCNC(=O)N1CCc2c(Br)c3c(c(OC)c2C1Cc1ccc(OC)c(OC)c1)OCO3 (configuration not stated),12,-10,–
COC(=O)C1=C(C)NC(C)=C(C(=O)OCCN(C)Cc2ccccc2)C1c1cccc([N+](=O)[O-])c1 (configuration not stated) [NICARDIPINE],–,–,Activity (NCI/ADR-RES [6]): 107 RFU/min; EC50 [7]: 4700 nM; fold change (FC) (Homo sapiens [8]): 13.6
COc1ccc(C2c3c(c(Br)c4c(c3OC)OCO4)CCN2C)cc1 (configuration not stated),23,26,–
COc1ccc(C2c3c(c(Br)c4c(c3OC)OCO4)CCN2C)cc1OC (configuration not stated),20,8,–
CC[C@]1(O)C[C@H]2CN(CCc3c([nH]c4ccccc34)[C@@](C(=O)OC)(c3cc4c(cc3OC)N(C=O)[C@H]3[C@@](O)(C(=O)OC)[C@H](OC(C)=O)[C@]5(CC)C=CCN6CC[C@]43[C@@H]65)C2)C1 [VINCRISTINE],–,–,Activity (PANC-1 [9]): 9.7%; Activity (PANC-1 [10]): 21.2%; Activity (PANC-1 [11]): 64.1%; Activity (PANC-1 [12]): 265%; Activity (MCF7 [13]): 283%
COc1cc(CC2c3c(c(Br)c4c(c3OC)OCO4)CCN2C)cc(OC)c1OC (configuration not stated),-8,-1,–
CCNC(=O)N1CCc2c(Br)c3c(c(OC)c2C1c1ccc(OC)cc1)OCO3 (configuration not stated),18,21,–
COc1cccc(CC2c3c(c(Br)c4c(c3OC)OCO4)CCN2C)c1OC (configuration not stated),32,8,–
CCNC(=O)N1CCc2c(Br)c3c(c(OC)c2C1Cc1ccc(OC)cc1)OCO3 (configuration not stated),208,175,Activity (PANC-1 [14]): 36.8%; CI (MCF7 [15]): 1.5; Activity (NCI/ADR-RES [6]): 78 RFU/min; Activity (PANC-1 [16]): 53.5%; EC50 [7]: 2400 nM; IC50 (MCF7 [3]): 2700 nM; CI (Homo sapiens [17]): 0.6; Activity (MCF7 [18]): inactive; fold change (FC) (Homo sapiens [8]): 6.2; CI (MCF7 [19]): 1.02; CI (MCF7 [20]): 1.09; IC50 (NCI/ADR-RES [4]): 2500 nM; CI (Homo sapiens [21]): 0.57; CI (Homo sapiens [22]): 0.95; Vmax (milli optical density/minute) (Sus scrofa [23]): 20; Activity (PANC-1 [24]): 7.7%
CCNC(=O)N1CCc2c(Br)c3c(c(OC)c2C1Cc1cc(OC)c(OC)c(OC)c1)OCO3 (configuration not stated),5,-4,–
CCNC(=O)N1CCc2cc3c(c(OC)c2[C@@H]1[C@H]1OC(=O)c2c1ccc(OC)c2OC)OCO3,–,–,EC50 (MCF7 [25]): 3600 nM; EC50 (PC-3): 6700 nM
CCNC(=O)N1CCc2c(Br)c3c(c(OC)c2C1Cc1cccc(OC)c1OC)OCO3 (configuration not stated),11,28,–
CC(=O)O[C@H]1C(=O)[C@@]2(C)[C@H]([C@H](OC(=O)c3ccccc3)[C@]3(O)C[C@H](OC(=O)[C@H](O)[C@@H](NC(=O)c4ccccc4)c4ccccc4)C(C)=C1C3(C)C)[C@]1(OC(C)=O)CO[C@@H]1C[C@@H]2O,–,–,Vmax (milli optical density/minute) (Sus scrofa [26]): 76
